According to ChEMBL document CHEMBL3244228, “Synthesis and biological properties of 2-, 5-, and 6-fluoronorepinephrines” (J Med Chem, 1979):
The source made the active and inactive calls. No cut-off for these calls is given here.

How the values were obtained:
[1] = Agonist activity at beta-adrenergic receptor in Hartley guinea pig ileum assessed as maximal relaxation; assay type: tissue-based; conditions: Cavia porcellus
[2] = Agonist activity at beta-adrenergic receptor in Hartley guinea pig atria assessed as maximal increase in contraction rate; design: species or system Cavia porcellus
In short: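 Atria from 250-300 g male Hartley guinea pigs, bathed in 10 mL Tyrode's at 37 °C under 95% O2/5% CO2, dosed at 0.1 to 100 μM. Contraction rate read 60 s after each dose against the pre-experiment rate and expressed as percent of the maximal increase given by (±)-NE. EC50 ± SD from eight dose-response curves.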

[3] = Agonist activity at alpha-adrenergic receptor in Hartley guinea pig aorta assessed as maximal contraction; assay type: tissue-based, Cavia porcellus
In short: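 Aortic strip from 250-300 g male Hartley guinea pigs, in 10 mL Tyrode's solution at 37 °C aerated with 95% O2/5% CO2. Full concentration range, 0.1 to 100 μM. Response is percent of maximal contraction (largest contraction per dose relative to the maximum for (±)-NE). EC50 ± SD estimated from eight dose-response curves.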

Cavia porcellus [4] = organism: Cavia porcellus; experiment: Agonist activity at alpha-adrenergic receptor in Hartley guinea pig aorta assessed as maximal contraction in presence of alpha-adrenergic receptor antagonist phentolamine; assay type: tissue-based
[5] = target: Adrenergic receptor alpha; experiment: Agonist activity at alpha-adrenergic receptor in Sprague-Dawley rat cerebral cortex assessed as [3H]cAMP accumulation by liquid scintillation spectroscopy in presence of propranolol; assay type: functional, tissue-based
In short: (§1)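 Male Sprague-Dawley rat cerebral cortical slices (260 μm, cross-chopped) are preincubated 15 min in Krebs-Ringer bicarbonate glucose buffer, labelled 40 min at 37 °C with adenine (30 μM) plus [3H]adenine, then equilibrated 5 min. Amines are applied at 1 to 100 μM for 10 min, with propranolol 10 μM for α responses and phentolamine 10 μM for β responses. Cyclic [3H]AMP is isolated from TCA extracts on a double column, corrected for carrier recovery and reported as percent conversion. EC50 from six dose-response curves.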

Cavia porcellus [6] = organism: Cavia porcellus; experiment: Agonist activity at alpha-adrenergic receptor in Hartley guinea pig aorta assessed as maximal contraction in presence of beta-adrenergic receptor antagonist propranolol; assay type: tissue-based
Cavia porcellus [7] = organism: Cavia porcellus; experiment: Agonist activity at beta-adrenergic receptor in Hartley guinea pig atria assessed as maximal increase in contraction rate in presence of alpha-adrenergic receptor antagonist phentolamine
[8] = target: Adrenergic receptor alpha (Rattus norvegicus) (UniProt P15823+P23944+P43140+P22086+P19328+P22909); experiment: Agonist activity at alpha-adrenergic receptor in Sprague-Dawley rat cerebral cortex assessed as [3H]cAMP accumulation by liquid scintillation spectroscopy in presence of propranolol and phentolamine; assay type: functional, tissue-based
Cavia porcellus [9] = organism: Cavia porcellus; experiment: Agonist activity at beta-adrenergic receptor in Hartley guinea pig atria assessed as maximal increase in contraction rate in presence of beta-adrenergic receptor antagonist propranolol
[10] = target: Adrenergic receptor alpha; experiment: Displacement of [3H]WB4101 from alpha-adrenergic receptor in Sprague-Dawley rat cerebral cortical membrane
Adrenergic receptor beta [11] = target: T1, Adrenergic receptor beta (Rattus norvegicus, UniProt P18090+P10608+P26255); experiment: Agonist activity at beta-adrenergic receptor in Sprague-Dawley rat cerebral cortex assessed as [3H]cAMP accumulation by liquid scintillation spectroscopy in presence of phentolamine; assay type: functional, tissue-based; in short: as §1
Adrenergic receptor beta [12] = target: T1, Adrenergic receptor beta; experiment: Displacement of [3H]dihydroalprenolol from beta-adrenergic receptor in Sprague-Dawley rat cerebral cortical membrane

NCC(O)c1ccc(O)c(O)c1 (configuration not stated)
EC50 [1]: 15.6 µM
EC50 [2]: 0.7 µM
EC50 [3]: 2.6 µM

Cl.NCC(O)c1cc(O)c(O)cc1F (racemic)
Activity (Cavia porcellus [4]): inactive
EC50 [2]: 72 µM
EC50 [5]: 5 µM
Activity (Cavia porcellus [6]): Active
Activity (Cavia porcellus [7]): Active
Activity [8]: inactive
Activity (Cavia porcellus [9]): inactive
EC50 [10]: 3 µM
EC50 [3]: 2.5 µM

Cl.NCC(O)c1ccc(O)c(O)c1F (racemic)
Activity (Cavia porcellus [4]): inactive
EC50 [2]: 0.6 µM
EC50 [5]: > 100 µM
Activity (Cavia porcellus [6]): Active
Activity (Cavia porcellus [7]): Active
Activity [8]: Active
Activity (Cavia porcellus [9]): inactive
EC50 [10]: > 100 µM
EC50 [3]: 110 µM

Cl.NCC(O)c1cc(O)c(O)c(F)c1 (racemic)
Activity (Cavia porcellus [4]): inactive
EC50 [1]: 44 µM
EC50 (Adrenergic receptor beta [11]): 2 µM
EC50 [2]: 0.11 µM
EC50 [5]: 5 µM
EC50 (Adrenergic receptor beta [12]): 4 µM
Activity (Cavia porcellus [6]): Active
Activity (Cavia porcellus [7]): Active
Activity (Cavia porcellus [9]): inactive
EC50 [10]: 15 µM
EC50 [3]: 2.4 µM
